Each block holds one compound with its values, some of them ahead of it. Calls of active or inactive are those of the source. No cut-off for these calls is given here.
Tests used:
[1] = Solubility of the compound in phosphate buffer at > 10 uM; assay type: physicochemical
[2] = biological target: T1, Amine oxidase [flavin-containing] A (Homo sapiens, UniProt P21397); experiment: (§1) Inhibition of recombinant human MAO-A expressed in baculovirus infected BTI-TN- 5B1-4 insect cells using kynuramine as substrate preincubated for 10 mins in presence of substrate followed by enzyme addition and measured every minute for 30 mins by spectrophotometry analysis
T1 sequence (P21397 whole entry): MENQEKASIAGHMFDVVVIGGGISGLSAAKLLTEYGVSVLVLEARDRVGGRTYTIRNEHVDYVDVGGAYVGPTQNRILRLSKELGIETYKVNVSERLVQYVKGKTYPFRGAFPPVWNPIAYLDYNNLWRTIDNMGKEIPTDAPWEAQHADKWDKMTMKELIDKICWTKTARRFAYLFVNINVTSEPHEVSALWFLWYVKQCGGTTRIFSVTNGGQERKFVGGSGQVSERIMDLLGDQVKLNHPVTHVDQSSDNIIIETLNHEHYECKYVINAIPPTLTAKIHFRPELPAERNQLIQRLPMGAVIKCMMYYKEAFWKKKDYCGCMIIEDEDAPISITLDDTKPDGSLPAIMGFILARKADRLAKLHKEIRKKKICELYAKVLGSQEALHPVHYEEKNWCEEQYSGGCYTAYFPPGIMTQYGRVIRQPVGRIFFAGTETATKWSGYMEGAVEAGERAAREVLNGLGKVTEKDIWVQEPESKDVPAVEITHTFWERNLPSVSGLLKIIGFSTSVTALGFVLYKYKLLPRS
Method in brief: (§2)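 Recombinant hMAO-A and hMAO-B were assayed with kynuramine as substrate. Percent inhibition was taken at 10 μM, the highest concentration tested. Where the hMAO-A IC₅₀ was not reached, it was taken as 10 μM.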

[3] = biological target: T2, Amine oxidase [flavin-containing] B (Homo sapiens, UniProt P27338); experiment: (§3) Inhibition of recombinant human MAO-B expressed in baculovirus infected BTI-TN- 5B1-4 insect cells using kynuramine as substrate preincubated for 10 mins in presence of substrate followed by enzyme addition and measured every minute for 30 mins by spectrophotometry analysis; assay type: cell-based
T2 sequence (P27338 whole entry): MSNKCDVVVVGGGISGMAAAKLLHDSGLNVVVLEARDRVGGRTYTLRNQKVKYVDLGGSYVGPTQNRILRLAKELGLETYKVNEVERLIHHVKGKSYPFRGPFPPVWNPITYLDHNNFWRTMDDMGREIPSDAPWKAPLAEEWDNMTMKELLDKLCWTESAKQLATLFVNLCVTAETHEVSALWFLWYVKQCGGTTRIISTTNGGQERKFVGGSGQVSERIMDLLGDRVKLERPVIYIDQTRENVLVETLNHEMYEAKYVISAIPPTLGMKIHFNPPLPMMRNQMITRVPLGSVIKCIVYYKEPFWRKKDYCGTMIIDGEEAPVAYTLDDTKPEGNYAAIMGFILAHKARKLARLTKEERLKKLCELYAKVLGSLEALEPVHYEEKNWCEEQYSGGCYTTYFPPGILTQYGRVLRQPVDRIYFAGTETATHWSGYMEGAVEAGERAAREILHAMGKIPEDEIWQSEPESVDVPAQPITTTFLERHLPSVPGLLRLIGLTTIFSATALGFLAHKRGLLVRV

Homo sapiens = species on record: Homo sapiens; experiment: Selectivity index, ratio of IC50 for recombinant human MAO-A expressed in baculovirus infected BTI-TN- 5B1-4 insect cells to IC50 for recombinant human MAO-B expressed in baculovirus infected BTI-TN- 5B1-4 insect cells using kynuramine as substrate preincubated for 10 mins in presence of substrate followed by enzyme addition and measured every minute for 30 mins by spectrophotometry analysis; method in brief: as §2
SH-SY5Y [4] = experiment: Cytotoxicity against human SH-SY5Y cells assessed as effect on NR uptake at 1 to 10 uM measured after 24 hrs by neutral red uptake assay; assay type: cell-based; settings: dose 1-10 µM
Method in brief: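 Differentiated SH-SY5Y cells were exposed to compounds at 1 and 10 μM for 24 h. Lysosomal activity was read as neutral red dye uptake and compared with untreated cells. Mean ± SEM of at least three independent experiments run in triplicate.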

Caco-2 [5] = experiment: Cytotoxicity against human Caco-2 cells assessed as effect on cell viability at 1 to 10 uM measured after 24 hrs by MTT assay; assay type: cell-based; settings: caco-2, 24 h, dose 1-10 µM
Method in brief: (§4)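 Caco-2 cells, and SH-SY5Y cells first differentiated toward a dopaminergic-like phenotype, were treated for 24 h with compounds at 1 and 10 μM. Metabolic activity was read as MTT reduction to formazan, relative to untreated cells. Mean ± SEM of at least three independent experiments, each in triplicate.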

HUVEC [6] = experiment: Cytotoxicity against HUVEC cells at 10 uM incubated for 24 to 48 hrs by Celltiter-Glo assay relative to control; assay type: cell-based; settings: human, time 24-48 hrs
Method in brief: (§5)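 Cells (HEK-293, HUVEC, MCF-7) exposed to test compounds at 10 μM for 24 h; cytotoxicity read in triplicate with a luminescence kit measuring intracellular ATP levels.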

HEK293 [7] = experiment: Cytotoxicity against HEK293 cells at 10 uM incubated for 24 to 48 hrs by Celltiter-Glo assay relative to control; assay type: cell-based; settings: human, hek293, 10 µM, time 24-48 hrs; method in brief: as §5
MCF7 [8] = experiment: Cytotoxicity against human MCF7 cells at 10 uM incubated for 24 to 48 hrs by Celltiter-Glo assay relative to control; assay type: cell-based; settings: mcf7, 10 µM, time 24-48 hrs; method in brief: as §5
HUVEC [9] = experiment: Cytotoxicity against HUVEC cells incubated for 24 to 48 hrs by Celltiter-Glo assay; assay type: cell-based, Homo sapiens
HEK293 [10] = experiment: Cytotoxicity against HEK293 cells incubated for 24 to 48 hrs by Celltiter-Glo assay; assay type: cell-based, Homo sapiens
MCF7 [11] = experiment: Cytotoxicity against human MCF7 cells incubated for 24 to 48 hrs by Celltiter-Glo assay; assay type: cell-based
hERG = hERG (Homo sapiens, UniProt Q12809); experiment: Inhibition of human ERG at 10 uM incubated for 2 hrs by fluorescence polarization assay relative to control
hERG, sequence (Q12809 whole entry): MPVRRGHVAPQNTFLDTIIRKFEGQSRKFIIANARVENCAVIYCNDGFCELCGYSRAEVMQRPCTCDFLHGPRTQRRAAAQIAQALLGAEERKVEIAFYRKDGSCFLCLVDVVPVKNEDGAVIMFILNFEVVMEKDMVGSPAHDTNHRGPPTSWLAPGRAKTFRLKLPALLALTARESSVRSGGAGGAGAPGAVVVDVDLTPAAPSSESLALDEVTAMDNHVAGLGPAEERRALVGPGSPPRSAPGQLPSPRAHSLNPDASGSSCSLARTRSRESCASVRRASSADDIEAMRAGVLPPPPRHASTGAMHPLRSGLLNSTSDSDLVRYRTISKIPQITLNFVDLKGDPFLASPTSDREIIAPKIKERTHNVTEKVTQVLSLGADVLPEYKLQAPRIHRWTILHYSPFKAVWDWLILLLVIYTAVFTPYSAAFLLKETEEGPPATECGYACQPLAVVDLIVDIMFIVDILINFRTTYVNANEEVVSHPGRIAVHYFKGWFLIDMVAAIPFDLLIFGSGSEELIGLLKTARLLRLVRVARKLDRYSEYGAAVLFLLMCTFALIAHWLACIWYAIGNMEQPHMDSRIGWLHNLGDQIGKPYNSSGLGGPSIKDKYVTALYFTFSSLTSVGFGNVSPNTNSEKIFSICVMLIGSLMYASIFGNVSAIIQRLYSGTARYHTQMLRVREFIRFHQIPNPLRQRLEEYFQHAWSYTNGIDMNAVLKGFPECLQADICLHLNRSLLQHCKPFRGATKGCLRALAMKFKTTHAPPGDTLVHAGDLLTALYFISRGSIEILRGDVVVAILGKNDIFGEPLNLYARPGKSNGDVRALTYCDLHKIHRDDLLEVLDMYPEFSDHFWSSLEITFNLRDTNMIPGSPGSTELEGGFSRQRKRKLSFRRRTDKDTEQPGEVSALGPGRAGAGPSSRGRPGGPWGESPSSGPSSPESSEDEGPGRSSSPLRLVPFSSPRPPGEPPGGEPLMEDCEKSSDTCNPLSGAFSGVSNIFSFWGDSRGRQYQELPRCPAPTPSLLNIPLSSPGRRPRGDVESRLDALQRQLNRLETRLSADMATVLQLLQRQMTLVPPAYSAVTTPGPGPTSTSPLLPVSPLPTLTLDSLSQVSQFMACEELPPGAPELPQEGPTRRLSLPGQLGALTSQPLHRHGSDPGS
Method in brief: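 hERG binding was measured by fluorescence polarization, using a homogenized membrane preparation containing hERG plus a fluorescent tracer. A drop in FP signal from tracer displacement was read as inhibition. Compounds were tested at 10 μM.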

[12] = biological target: ATP-dependent translocase ABCB1 (Homo sapiens, UniProt P08183); experiment: Modulation of P-gp-mediated Rhodamine-123 efflux in human Caco-2 cells assessed as Rhodamine-123 accumulation at 10 uM pretreated for 30 mins in presence or absence of Zos followed by Rho-123 addition and measured after 90 mins by fluorescence spectroscopy; assay type: cell-based; settings: caco-2, 2 h, time 120 min
ATP-dependent translocase ABCB1, sequence (P08183 whole entry): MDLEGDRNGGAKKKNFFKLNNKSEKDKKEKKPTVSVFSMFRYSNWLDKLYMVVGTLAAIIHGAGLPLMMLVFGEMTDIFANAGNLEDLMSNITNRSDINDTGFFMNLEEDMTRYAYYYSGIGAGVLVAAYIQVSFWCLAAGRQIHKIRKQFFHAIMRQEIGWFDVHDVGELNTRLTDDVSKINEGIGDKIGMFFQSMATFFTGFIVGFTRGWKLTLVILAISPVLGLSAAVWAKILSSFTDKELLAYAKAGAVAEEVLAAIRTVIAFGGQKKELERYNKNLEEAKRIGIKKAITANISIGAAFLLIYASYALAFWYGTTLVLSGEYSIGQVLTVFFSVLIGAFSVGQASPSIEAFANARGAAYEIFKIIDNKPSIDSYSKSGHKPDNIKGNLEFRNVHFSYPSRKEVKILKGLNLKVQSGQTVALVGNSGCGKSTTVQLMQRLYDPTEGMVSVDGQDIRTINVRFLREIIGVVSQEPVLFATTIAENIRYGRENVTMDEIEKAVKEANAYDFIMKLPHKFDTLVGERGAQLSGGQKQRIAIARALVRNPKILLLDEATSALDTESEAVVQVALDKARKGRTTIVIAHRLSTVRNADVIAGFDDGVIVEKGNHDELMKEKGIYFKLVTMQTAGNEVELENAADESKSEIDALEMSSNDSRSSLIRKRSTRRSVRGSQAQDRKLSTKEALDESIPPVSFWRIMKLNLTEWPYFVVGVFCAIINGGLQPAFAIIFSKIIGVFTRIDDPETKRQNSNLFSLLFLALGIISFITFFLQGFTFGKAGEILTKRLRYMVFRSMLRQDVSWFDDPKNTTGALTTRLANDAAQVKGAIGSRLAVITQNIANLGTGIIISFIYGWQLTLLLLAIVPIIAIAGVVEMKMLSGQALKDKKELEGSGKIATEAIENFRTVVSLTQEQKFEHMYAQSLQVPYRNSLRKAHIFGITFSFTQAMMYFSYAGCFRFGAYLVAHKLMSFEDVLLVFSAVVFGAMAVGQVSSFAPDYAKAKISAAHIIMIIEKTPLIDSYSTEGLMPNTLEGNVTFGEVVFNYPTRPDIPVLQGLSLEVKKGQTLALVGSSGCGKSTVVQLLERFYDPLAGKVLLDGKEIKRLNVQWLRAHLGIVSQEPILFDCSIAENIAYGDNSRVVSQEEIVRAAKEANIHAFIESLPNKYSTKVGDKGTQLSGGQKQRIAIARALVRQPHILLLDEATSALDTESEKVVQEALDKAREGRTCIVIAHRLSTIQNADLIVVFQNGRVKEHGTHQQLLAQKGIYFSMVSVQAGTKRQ
Method in brief: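 Caco-2 cells were exposed to compounds at 10 μM during incubation with the P-gp substrate rhodamine 123 (5 μM). Zosuquidar served as the specific P-gp inhibitor. Cellular rhodamine 123 was read by fluorescence spectroscopy. Mean ± SEM of at least three independent experiments in triplicate.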

SH-SY5Y [13] = experiment: Protection against iron(III)-induced damage in human SH-SY5Y cells assessed as increase in lysosomal activity at 1 to 10 uM pretreated for 30 mins followed by iron(III) treatment at 1000 uM after 24 hrs by NR uptake assay; assay type: functional, cell-based; settings: dose 1-10 µM, time 24.5 hrs
Method in brief: (§6)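 Differentiated SH-SY5Y cells were pretreated with compounds at 1 or 10 μM for 30 min, then exposed to iron(III) at 1000 or 1500 μM for 24 h. Viability was read by neutral red uptake. Mean ± SD of three independent experiments, two-way ANOVA.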

SH-SY5Y [14] = experiment: Protection against iron(III)-induced damage in human SH-SY5Y cells assessed as increase in lysosomal activity at 1 to 10 uM pretreated for 30 mins followed by iron(III) treatment at 1500 uM after 24 hrs by NR uptake assay; assay type: functional, cell-based; settings: dose 1-10 µM, time 24.5 hrs; method in brief: as §6
Caco-2 [15] = experiment: Cytotoxicity against human Caco-2 cells assessed as reduction in cell viability at 10 uM measured after 24 hrs by MTT assay relative to control; assay type: cell-based; settings: caco-2, 24 h; method in brief: as §4
MAO-A = biological target: T3, MAO-A (Homo sapiens, UniProt P21397); experiment: as §1, with “cells at 10 uM” for “cells”, “analysis relative to control” for “analysis”; settings: probe kynuramine, time 40 min; method in brief: as §2
T3 sequence (P21397 whole entry): T1 sequence (P21397 whole entry)

[16] = biological target: T2, Amine oxidase [flavin-containing] B; experiment: Time dependent inhibition of recombinant human MAO-B expressed in baculovirus infected BTI-TN- 5B1-4 insect cells assessed as increase in enzyme activity at IC80 measured after 120 mins; settings: bti-tn-5b1-4, 2 h
[17] = biological target: T2, Amine oxidase [flavin-containing] B; experiment: as §3, with “cells at 10 uM” for “cells”, “analysis relative to control” for “analysis”; settings: BTI-TN-5B1-4, human, 0.5 h, time 40 min; method in brief: as §2
SH-SY5Y [18] = experiment: Cytotoxicity against human SH-SY5Y cells assessed as reduction in cell viability at 10 uM measured after 24 hrs by MTT assay relative to control; assay type: cell-based; method in brief: as §4

Compound: O=C(Nc1cccc(Cl)c1)C1=Cc2ccccc2OC1
- IC50 [2]: 11700 nM
- IC50 [3]: 26.4 nM
- Ratio IC50 (Homo sapiens): 444
- Activity (SH-SY5Y [4]): Non-Toxic
- Activity (Caco-2 [15]): 88.3%

Compound: COc1ccc(NC(=O)C2=Cc3ccccc3OC2)cc1OC
- IC50 [3]: 2870 nM
- inhibition at 0.5 h, 10 µM (MAO-A): 20.2%
- Ratio IC50 (Homo sapiens): > 3.48

Compound: Cc1ccc(NC(=O)C2COc3ccccc3C2)cc1C (stereo not drawn)
- IC50 [3]: 1780 nM
- inhibition at 0.5 h, 10 µM (MAO-A): 19.6%
- Ratio IC50 (Homo sapiens): > 5.62

Compound: O=C(Nc1cccc(Cl)c1)C1COc2ccccc2C1 (stereo not drawn)
- IC50 [3]: 957 nM
- inhibition at 0.5 h, 10 µM (MAO-A): 10.9%
- Ratio IC50 (Homo sapiens): > 10.4

Compound: C[C@H](NCc1ccc(OCc2cccc(F)c2)cc1)C(N)=O [SAFINAMIDE]
- inhibition at 0.5 h, 10 µM (MAO-A): 30.5%
- TDI [16]: Active

Further lines, with some results ahead:

- solubility [1]: Insoluble
Compound: COc1ccc(NC(=O)c2cc3ccccc3oc2=O)cc1OC

- IC50 [2]: 4130 nM
- IC50 [3]: 3.16 nM
- Activity [12]: Not Active
Compound: O=C(Nc1ccc(Cl)c(Cl)c1)C1=Cc2ccccc2OC1
- Ratio IC50 (Homo sapiens): 1300
- Activity (SH-SY5Y [4]): Non-Toxic
- Activity (Caco-2 [5]): Non-Toxic
- Activity (HUVEC [6]): 64.4%
- Activity (HEK293 [7]): < 10%
- Activity (MCF7 [8]): < 10%
- IC50 (HUVEC [9]; Homo sapiens, HUVEC, read-out: IC50): 8400 nM
- IC50 (HEK293 [10]): Not Active
- IC50 (MCF7 [11]): Not Active
- inhibition at 2 h, 10 µM (hERG): < 10%
- Activity (SH-SY5Y [13]): inactive
- Activity (SH-SY5Y [14]): inactive

- solubility [1]: Insoluble
Compound: O=C(Nc1ccc(Cl)c(Cl)c1)c1cc2ccccc2oc1=O

- IC50 [3]: 78.8 nM
- inhibition at 0.5 h, 10 µM (MAO-A): 16.4%
Compound: O=C(Nc1ccc(Cl)c(Cl)c1)C1COc2ccccc2C1 (stereo not drawn)
- Ratio IC50 (Homo sapiens): > 127
- Activity (SH-SY5Y [4]): Non-Toxic
- Activity (Caco-2 [5]): Non-Toxic

- inhibition at 0.5 h, 10 µM (MAO-A): 7.65%
- inhibition at 10 µM [17]: 21%
Compound: Cc1ccc(NC(=O)c2cc3ccccc3n(C)c2=O)cc1C

- Activity [12]: Not Active
Compound: Cc1ccc(NC(=O)c2coc3ccccc3c2=O)cc1C
- Activity (SH-SY5Y [18]): < 85%
- Activity (SH-SY5Y [4]): Non-Toxic
- Activity (Caco-2 [5]): Non-Toxic
- Activity (HUVEC [6]): < 10%
- Activity (HEK293 [7]): < 10%
- Activity (MCF7 [8]): < 10%
- IC50 (HUVEC [9]; huvec): Not Active
- IC50 (HEK293 [10]): Not Active
- IC50 (MCF7 [11]): Not Active
- inhibition at 2 h, 10 µM (hERG): < 10%
- Activity (SH-SY5Y [13]): inactive
- Activity (SH-SY5Y [14]): inactive

Reference: ChEMBL document CHEMBL4808210, “Mapping Chromone-3-Phenylcarboxamide Pharmacophore: Quid Est Veritas?” (J Med Chem, 2021)
